Consider five compounds from ChEMBL document CHEMBL1121835, “Synthesis and anxiolytic activity of 6-(substituted-phenyl)-1,2,4-triazolo[4,3-b]pyridazines” (J Med Chem, 1981).

In general, inhibition refers to how much of the control response was suppressed. What is called ED50 is the dose at which the effect has come halfway, by size or by number of responders. One may read the IC50 as the point on the concentration scale where inhibition reaches its midpoint.

Each structure is given as a SMILES string. Active and inactive are the calls of the source. The calls are words filed in the database; no cut-off is given here.

Experiment [1] deals with T1, GABA-A receptor; anion channel (Rattus norvegicus) (UniProt O09028+P15431+P18506+P18508+P19969+P20236+P23574+P23576+P28471+P28473+P30191+P62813+P63079+P63138+Q91ZM7+Q9ES14). The experiment can be described thus: In vitro inhibition of [3H]diazepam binding towards Benzodiazepine receptor at 1 uM. Format: protein-complex assay.
Experiment [2] relates to Rattus norvegicus. As to the kind of experiment: Compound was evaluated for anxiolytic activity for protection against pentylenetetrazole-induced convulsions administered orally; No activity at 50 mg/Kg. The format is functional, organism-based. The method in brief:
(§1)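 Rats in groups of 10, food-deprived 24 h, given 4–6 graded doses of compound orally (or ip where noted). PTZ at 23 mg/kg was injected iv into the caudal vein 60 min later. Protection meant no clonic seizure lasting at least 5 s. The number protected was counted and the ED50 estimated.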

Experiment [3] concerns Rattus norvegicus. The experiment can be described thus: Compound was evaluated for anxiolytic activity for protection against pentylenetetrazole-induced convulsions administered intraperitoneally. Format: functional. Particulars: ip. The method in brief:
as §1

The subject of experiment [4] is Rattus norvegicus. The experiment can be described thus: Hypotensive activity evaluated as mean arterial blood pressure (MABP) in saline-loaded spontaneously hypertensive rats dosed (per oral) at 100 mg/kg; Toxic at 100 mg/Kg. The format is functional, organism-based. The method in brief: (§2)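 Male Okamoto SH rats, about 300 g, gavaged with compound suspended in 2% boiled starch, with 0.9% NaCl loading at 25 mL/kg, at 0 h. An identical dose without saline followed at 24 h. Mean arterial pressure was taken by iliac artery puncture under local lidocaine at 28 h. Values are from one to three rats.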

Experiment [5] concerns Rattus norvegicus. As to the kind of experiment: Hypotensive activity evaluated as mean arterial blood pressure (MABP) in saline-loaded spontaneously hypertensive rats dosed (per oral) at 25 mg/kg. Format: functional. In a few lines:
as §2

Experiment [6] relates to Rattus norvegicus. As to the kind of experiment: Hypotensive activity evaluated as mean arterial blood pressure (MABP) in saline-loaded spontaneously hypertensive rats dosed (per oral) at 50 mg/kg. The format is functional. The method in brief:
as §2

Experiment [7] concerns the target GABA-A receptor; anion channel. As to the kind of experiment: In vitro for inhibition of [3H]diazepam towards Benzodiazepine receptor from rat. The format is protein-complex assay. The method in brief:
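Rat frontal cortex homogenized in ice-cold 0.32 M sucrose; crude P2 synaptosomal fraction resuspended in 50 mM Tris-HCl pH 7.4. IC50 read graphically from % inhibition vs log concentration plots.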

The species entered for experiment [8] is Rattus norvegicus. As to the kind of experiment: Effect on […] seizures at 4 hr in rat. The format is functional. The method in brief: (§3)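 Rats, oral dosing at three dose levels with six rats per dose; PTZ challenge (23 mg/kg iv, caudal vein) at the stated interval after dosing. Animals scored as protected if free of at least 5 s of uninterrupted clonic seizures. The median effective dose (mg/kg) is reported with its 95% confidence interval.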

For experiment [9], the species on record is Rattus norvegicus. As to the kind of experiment: Effect on […] seizures at 5 hr in rat. The format is functional. In a few lines:
as §3

The species named for experiment [10] is Rattus norvegicus. As to the kind of experiment: Effect on […] seizures at 6 hr in rat. The format is functional. The method in brief: as §3
The species entered for experiment [11] is Rattus norvegicus. The experiment can be described thus: Effect on […] seizures at 7 hr in rat. Format: functional. In a few lines: as §3
The species named for experiment [12] is Rattus norvegicus. The experiment can be described thus: Effect on […] seizures at 0.5 hr in rat. The format is functional. The method in brief:
as §3

The species named for experiment [13] is Rattus norvegicus. As to the kind of experiment: Effect on […] seizures at 1 hr in rat. The format is functional. The method in brief: as §3
The species named for experiment [14] is Rattus norvegicus. The experiment can be described thus: Effect on […] seizures at 2 hr in rat. The format is functional. The method in brief:
as §3

The species entered for experiment [15] is Rattus norvegicus. The experiment can be described thus: Effect on […] seizures at 3 hr in rat. The format is functional. The method in brief: as §3
The species entered for experiment [16] is Rattus norvegicus. The experiment can be described thus: Anxiolytic activity for protection against pentylenetetrazole-induced convulsions in experiment 1. Particulars: Rattus norvegicus; read-out: ED50. The format is functional. The method in brief: as §1
For experiment [17], the species on record is Rattus norvegicus. As to the kind of experiment: Anxiolytic activity for protection against pentylenetetrazole-induced convulsions in experiment 2. The format is functional. The method in brief: as §1
Experiment [18] deals with Rattus norvegicus. As to the kind of experiment: Compound was evaluated for anxiolytic activity for protection against pentylenetetrazole-induced convulsions; No activity at 50 mg/kg. Format: functional, organism-based. On the set-up: dose 50 mg/kg. The method in brief: as §1
The target in experiment [19] is T1, GABA-A receptor; anion channel (Rattus norvegicus). The experiment can be described thus: In vitro percent inhibition of [3H]diazepam binding to rat GABA-A benzodiazepine receptor at 1 uM. The format is protein-complex assay.
Experiment [20] deals with Rattus norvegicus. The experiment can be described thus: Hypotensive activity in saline-loaded spontaneously hypertensive rats following 100 mg/kg p.o. administration. The format is functional. On the set-up: unit not given beside the values. Particulars: route oral. The method in brief:
as §2

For experiment [21], the species on record is Rattus norvegicus. As to the kind of experiment: Compound was evaluated for anxiolytic activity for protection against pentylenetetrazole-induced convulsions in experiment 2. The format is functional. In a few lines:
as §1

Take `Cc1nnc2ccc(-c3ccc(C(F)(F)F)cc3)nn12`: the inhibition in experiment [1] was 17%. In the experiment with Rattus norvegicus [2], the ED50 entry was “inactive”. The same compound returned a median effective dose (ED50) in the experiment on Rattus norvegicus [3] of 15 mg/kg. In addition, the figures for the MABP entry in the experiment with Rattus norvegicus [4], in the experiment on Rattus norvegicus [5] and in the experiment with Rattus norvegicus [6] were “Toxic”, 157 and 123, respectively.

With `Cc1nnc2ccc(-c3cccc(C(F)(F)F)c3)nn12` [CI-218872], 116 nM corresponded to half-maximal inhibition in experiment [7] (IC50). The same compound returned an inhibition in experiment [1] of 77%. Further, the ED50 was 1.8 mg/kg in the experiment listed under Rattus norvegicus [8]; 1.7 mg/kg in the experiment filed under Rattus norvegicus [9]; 2 mg/kg in the experiment listed under Rattus norvegicus [10]; 2.5 mg/kg in the experiment filed under Rattus norvegicus [11]; 0.5 mg/kg in the experiment listed under Rattus norvegicus [12]; 0.6 mg/kg in the experiment listed under Rattus norvegicus [13]. In addition, the ED50 in the experiment listed under Rattus norvegicus [14] amounted to 0.7 mg/kg; in the experiment listed under Rattus norvegicus [15] it was 1 mg/kg; in the experiment filed under Rattus norvegicus [16], 1.7 mg/kg; in the experiment listed under Rattus norvegicus [17] it was 1.1 mg/kg.

As for `CCc1nnc2ccc(-c3ccccc3)nn12`, the ED50 result in the experiment on Rattus norvegicus [18] was “inactive”.

On to `COc1cccc(-c2ccc3nncn3n2)c1`, for which the inhibition in experiment [1] came to 34%; in [19], 29%. The ED50 in the experiment on Rattus norvegicus [3] is 50 mg/kg.

In turn, `FC(F)(F)c1cccc(-c2ccc3nncn3n2)c1` yielded an IC50 in [7] of 905 nM. Besides, the inhibition in [1] is 55%. The 50% effective dose (ED50) in the experiment listed under Rattus norvegicus [16] was determined as 4.5 mg/kg; in the experiment listed under Rattus norvegicus [21] it was 2.5 mg/kg. The MABP was found to be 90 with Rattus norvegicus [20] and 117 with Rattus norvegicus [5].
